Drawing on ChEMBL document CHEMBL1143425, “Paradoxical growth effect of caspofungin observed on biofilms and planktonic cells of five different Candida species” (2007), this text covers Activity and MIC for 1 compound.

One assay has as its system Candida parapsilosis. Briefly: Antimicrobial activity against Candida parapsilosis BR-A28 grown as planktonic cell assessed as paradoxical growth after 48 hrs by XTT reduction assay. Type of assay: functional, organism-based. The method, boiled down:
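Planktonic broth microdilution followed CLSI M27-A2, with caspofungin dissolved in water. After 48 h, XTT-menadione was added to each well and plates were incubated 1 h at 35°C in the dark. Cells were pelleted by centrifugation and the supernatant was read at 490 nm. MIC was the lowest concentration giving a 50% drop in metabolic activity versus the drug-free control. PG was ≥20% of drug-free activity above the MIC.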
A general note: Tetrazolium assays rely on reduction of a dye to a coloured formazan, in cell work by metabolically active cells.

In another assay the test system is Candida tropicalis. Briefly: Antimicrobial activity against Candida tropicalis BR-A24 grown as biofilm assessed as concentration producing paradoxical growth after 48 hrs by XTT reduction assay. Type of assay: functional. The method, boiled down: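 Clinical isolates were grown overnight (18 h, 35°C, 120 rpm) in RPMI 1640 with MOPS, pH 7.0, then washed and set to ~1 × 10^7 cells/ml. Cells attached for 1.5 h at 37°C, 75 rpm, then biofilms grew 24 h. Caspofungin was given as doubling dilutions of 2–1,024 μg/ml for 48 h at 35°C, 75 rpm. Read-out was XTT-menadione in PBS, 1 h at 35°C in the dark, A490, cell-free blank subtracted. MIC was a 50% drop in activity versus drug-free; PG was >50% of control above MIC. Run in duplicate.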

Another assay deals with Candida orthopsilosis. In words: Antimicrobial activity against Candida orthopsilosis BR-A35 grown as planktonic cell after 48 hrs by XTT reduction assay. Type of assay: functional. Conditions: Lodderomyces orthopsilosis. The method, boiled down: (§1)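 Planktonic cells were tested by CLSI M27-A2 broth microdilution with caspofungin in water, incubated 48 h. XTT-menadione was added to each well, plates were held 1 h at 35°C in the dark and centrifuged, and supernatant absorbance was read at 490 nm. MIC was defined as 50% decrease in metabolic activity versus drug-free control. PG was defined as ≥20% of control activity at concentrations above MIC.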

Another assay concerns Candida metapsilosis. Briefly: Antimicrobial activity against Candida metapsilosis BR-A44 grown as planktonic cell assessed as paradoxical growth after 48 hrs by XTT reduction assay. In kind it is functional, organism-based. The procedure, abridged: as §1

In brackets after ≈: the same amount, converted by molar mass. Activity calls are given as the source filed them.

The term MIC denotes the lowest concentration found to suppress growth. High values mean a need for much substance, low ones inhibition by little substance.

As to `CC[C@H](C)C[C@H](C)CCCCCCCCC(=O)N[C@H]1C[C@@H](O)[C@@H](NCCN)NC(=O)[C@@H]2[C@@H](O)CCN2C(=O)[C@H]([C@H](O)CCN)NC(=O)[C@H]([C@H](O)[C@@H](O)c2ccc(O)cc2)NC(=O)[C@@H]2C[C@@H](O)CN2C(=O)[C@H]([C@@H](C)O)NC1=O` [CASPOFUNGIN], the outcome with Candida parapsilosis and in the assay on Candida metapsilosis was inactive. Further, in the assay on Candida tropicalis, the Activity stood at 8 µg/mL. Besides, in the assay with Candida orthopsilosis, the minimum inhibitory concentration (MIC) stood at 1 µg/mL (≈ 0.915 µM).
